Reference: ChEMBL document CHEMBL4257556, “Novel 1,3,4-thiadiazole-chalcone hybrids containing catechol moiety: synthesis, antioxidant activity, cytotoxicity and DNA interaction studies” (Medchemcomm, 2018)
Calls of active or inactive are those of the source. The calls are words filed in the database; no cut-off is given here.

Tests used:
[1] = Antioxidant activity assessed as DPPH free radical scavenging activity after 30 mins; type: functional
Summary of the method: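 DPPH (0.05 mM in methanol) mixed with equal volume of compound (DMSO solution diluted in methanol), kept in dark at room temperature 30 min; absorbance at 517 nm, methanol control, ascorbic acid positive control. IC50 = concentration giving 50% of maximum scavenging; mean ± SD of independent triplicate experiments.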

HeLa [2] = assay: Prooxidant activity in human HeLa cells assessed as increase in H2O2-induced reactive oxygen species at 10 uM preincubated for 24 hrs followed by H2O2 addition and measured after 30 mins by dichlorofluorescein dye-based flow cytometric method; type: functional, cell-based
Summary of the method: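 HeLa cells pretreated 24 h with 10 μM compound, washed, loaded with 30 μM DCFH-DA in PBS 45 min at 37 °C. One portion read directly (endogenous ROS); other portion exposed to 10 mM H2O2 30 min at 37 °C. DCF green fluorescence by flow cytometry, 20 000 events per sample; mean ± SD of two independent experiments.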

HeLa [3] = assay: Cytotoxicity against human HeLa cells assessed as decrease in cell survival after 72 hrs by MTT assay; type: functional, cell-based
Summary of the method: (§1)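 HeLa (2000/well), A549 and MRC-5 (5000/well) seeded 20 h before treatment; HL-60 (7000/well) 2 h before. Five concentrations (6.25–100 μM or 3.125–50 μM) from 5 mM DMSO stocks, final DMSO ≤1%, 72 h; survival by MTT. Cisplatin positive control; three independent experiments in triplicate.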

HL-60 = assay: Cytotoxicity against human HL60 cells assessed as decrease in cell survival after 72 hrs by MTT assay; type: functional, cell-based; conditions: HL-60, 72 h; summary of the method: as §1
A549 = assay: Cytotoxicity against human A549 cells assessed as decrease in cell survival after 72 hrs by MTT assay; type: functional, cell-based; conditions: A549, 72 h; summary of the method: as §1
MRC5 [4] = assay: Cytotoxicity against human MRC5 cells assessed as decrease in cell survival after 72 hrs by MTT assay; type: cell-based; conditions: MRC5, 72 h; summary of the method: as §1
HeLa [5] = assay: Cell cycle arrest in human HeLa cells assessed as accumulation at sub-G1 phase at IC50 and 2 times IC50 after 24 hrs by propidium iodide staining-based flow cytometric method; type: functional
Summary of the method: (§2)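 HeLa cells treated 24 h at IC50 or 2×IC50 (from 72 h assay), fixed in 70% ethanol, stored at –20 °C ≥1 week, RNase A 30 min 37 °C, propidium iodide stained; flow cytometry, 10 000 gated events. Mean ± SD of three independent experiments; one-way ANOVA with Dunnett's post-test, p < 0.05.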

HeLa [6] = assay: Cell cycle arrest in human HeLa cells assessed as accumulation at G2/M phase at 2 times IC50 after 24 hrs by propidium iodide staining-based flow cytometric method; type: functional; summary of the method: as §2
HeLa [7] = assay: Cell cycle arrest in human HeLa cells assessed as decrease in cell levels at G1 phase at 2 times IC50 after 24 hrs by propidium iodide staining-based flow cytometric method; type: functional; summary of the method: as §2
HeLa [8] = assay: Cell cycle arrest in human HeLa cells assessed as accumulation at sub-G1 phase at 2 times IC50 after 24 hrs in presence of caspase-3 inhibitor Z-DEVD-FMK by propidium iodide-staining based flow cytometric method; type: functional
Summary of the method: (§3)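 HeLa cells pretreated 2 h with 40 μM peptide caspase inhibitor (Z-DEVD-FMK caspase-3, Z-IETD-FMK caspase-8 or Z-LEHD-FMK caspase-9), then exposed to 2×IC50 compound; subG1 fraction by propidium iodide flow cytometry, compared with samples lacking inhibitor.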

HeLa [9] = assay: Cell cycle arrest in human HeLa cells assessed as accumulation at sub-G1 phase at 2 times IC50 after 24 hrs in presence of caspase-9 inhibitor Z-LEHD-FMK by propidium iodide-staining based flow cytometric method; type: functional; summary of the method: as §3
HeLa [10] = assay: Cell cycle arrest in human HeLa cells assessed as accumulation at sub-G1 phase at 2 times IC50 after 24 hrs in presence of caspase-8 inhibitor Z-IETD-FMK by propidium iodide-staining based flow cytometric method; type: functional; summary of the method: as §3
HeLa [11] = assay: Downregulation of MMP2 gene expression in human HeLa cells at 10 uM after 24 hrs by RT-qPCR method; type: functional, cell-based
HeLa [12] = assay: Downregulation of TIMP3 gene expression in human HeLa cells at 10 uM after 24 hrs by RT-qPCR method; type: functional, cell-based
HeLa [13] = assay: Upregulation of MMP9 gene expression in human HeLa cells at 10 uM after 24 hrs by RT-qPCR method; type: functional, cell-based
HeLa [14] = assay: Downregulation of VEGFA gene expression in human HeLa cells at 10 uM after 24 hrs by RT-qPCR method; type: functional, cell-based
HeLa [15] = assay: Downregulation of miR-21 expression in human HeLa cells at 10 uM after 24 hrs by RT-qPCR method; type: functional, cell-based
HeLa [16] = assay: Downregulation of miR-155 expression in human HeLa cells at 10 uM after 24 hrs by RT-qPCR method; type: functional, cell-based
HeLa [17] = assay: Downregulation of miR-133b expression in human HeLa cells at 10 uM after 24 hrs by RT-qPCR method; type: functional, cell-based
HeLa [18] = assay: Upregulation of miR-206 expression in human HeLa cells at 10 uM after 24 hrs by RT-qPCR method; type: functional, cell-based
Calf thymus DNA [19] = assay: Binding affinity to calf thymus DNA at 10 to 40 uM after 90 mins by UV/visible spectrophotometric analysis; type: nucleic-acid assay; conditions: Bos taurus
Summary of the method: (§4)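 CT-DNA stock in 10 mM Tris-HCl pH 7.9 (A260/A280 1.89–2.01; concentration from ε260 6600 M–1 cm–1). Compound (10, 20 or 40 μM) plus CT-DNA (95 μM) in 40 mM bicarbonate pH 8.4, 37 °C 90 min; spectra 200–800 nm. Hyper/hypochromism at 259 nm from bound versus summed free compound and DNA extinction; triplicate.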

Calf thymus DNA [20] = assay: Binding affinity to calf thymus DNA assessed as hypochromism at 10 to 20 uM after 90 mins by UV/visible spectrophotometric analysis; type: nucleic-acid assay; conditions: Bos taurus; summary of the method: as §4
Calf thymus DNA [21] = assay: Binding affinity to calf thymus DNA assessed as hypochromism at 40 uM after 90 mins by UV/visible spectrophotometric analysis; type: nucleic-acid assay; conditions: Bos taurus; summary of the method: as §4
Calf thymus DNA [22] = assay: Binding affinity to calf thymus DNA after 90 mins by spectroscopic titration method; type: nucleic-acid assay; conditions: Bos taurus
Summary of the method: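 Compound fixed at 40 μM titrated with CT-DNA (2.2–13 × 10–5 M) in 40 mM bicarbonate pH 8.4 after 90 min at 37 °C; absorbance at 259 nm per DNA level. Kb from slope/intercept ratio of [DNA]/(εa–εf) versus [DNA] plot; triplicate assays.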

Calf thymus DNA [23] = assay: Displacement of Hoechst 33258 from calf thymus DNA assessed as fluorescence intensity of compound-DNA complex at 22 uM by fluorescence spectrophotometric analysis relative to control; type: nucleic-acid assay; conditions: Bos taurus
Summary of the method: (§5)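 CT-DNA 100 μM (per phosphate) in 40 mM bicarbonate pH 8.4 pretreated 20 min with Hoechst 33258 (28 μM final), then compound added stepwise. Excitation 350 nm, emission 390–550 nm, read at 444 nm, 10 nm slits; H–DNA as control. Quenching constant K by Stern–Volmer, I0/I versus r = [compound]/[DNA]; triplicate.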

Calf thymus DNA [24] = assay: Displacement of Hoechst 33258 from calf thymus DNA assessed as quenching constant by fluorescence spectrophotometric analysis; type: nucleic-acid assay; conditions: Bos taurus; summary of the method: as §5
MRC5 [25] = assay: Induction of DNA damage in human MRC5 cells assessed as formation of DNA breaks at 25 uM after 24 hrs by comet assay relative to control; type: functional
Summary of the method: (§6)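 MRC-5 cells exposed 24 h to 3.125–25 μM compound; DNA damage scored as % tail DNA (tail intensity) by comet assay. PBS negative control; H2O2 50 μM 5 min in-gel positive control. Triplicate, repeated twice; mean ± SD.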

MRC5 [26] = assay: Induction of DNA damage in human MRC5 cells assessed as formation of DNA breaks after 24 hrs by comet assay; type: functional, cell-based; summary of the method: as §6
DNA [27] = assay: Induction of Escherichia coli pUC19 DNA cleavage at 0.05 to 0.4 mM after 90 mins by agarose gel electrophoresis method; type: nucleic-acid assay
Summary of the method: (§7)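 Plasmid pUC19 (from E. coli XL1 blue; 460 ng, 12 nM) incubated with compound (0.05–0.4 mM; from 2 mM DMSO stock) in 20 μL 40 mM bicarbonate pH 8.4 at 37 °C for 90 min; 1% agarose gel in TAE at 80 V, ethidium bromide staining, UV at 312 nm; supercoiled/nicked/linear forms scored.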

DNA [28] = assay: Reversal of Fe2+-induced Escherichia coli pUC19 DNA cleavage at 1:1 compound to Fe2+ mole ratio after 90 mins by agarose gel electrophoresis method; type: functional
Summary of the method: (§8)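 Compound (4 μL of 2 mM) preincubated with FeSO4 (1 or 2 μL of 8 mM; compound:Fe 1:1 or 1:2) in bicarbonate buffer 60 min at 37 °C, then pUC19 added for another 90 min; products resolved on 1% agarose gel, ethidium bromide stained.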

DNA [29] = assay: Reversal of Fe2+-induced Escherichia coli pUC19 DNA cleavage at 1:2 compound to Fe2+ mole ratio after 90 mins by agarose gel electrophoresis method; type: functional; summary of the method: as §8
EA.hy 926 = assay: Antiangiogenic activity in human EAhy926 cells assessed as inhibition of tubular structures formation at IC20 after 20 hrs by inverted phase-contrast microscopic method; type: functional, cell-based
Calf thymus DNA [30] = assay: Binding affinity to calf thymus DNA assessed as hyperchromism at 10 to 20 uM after 90 mins by UV/visible spectrophotometric analysis; type: nucleic-acid assay; conditions: Bos taurus; summary of the method: as §4
DNA [31] = assay: Induction of Escherichia coli pUC19 DNA cleavage after 90 mins by agarose gel electrophoresis method; type: nucleic-acid assay; summary of the method: as §7

Row | IC50 [1] [µM] | Activity (Calf thymus DNA [19]) | SMILES | Activity (HeLa [2]) | IC50 (HeLa [3]) [µM] | IC50 (HL-60) [µM] | IC50 (A549) [µM] | IC50 (MRC5 [4]) [µM] | Activity (HeLa [5]) | Activity (HeLa [6]) | Activity (HeLa [8]) | Activity (HeLa [9]) | Activity (HeLa [10]) | Activity (HeLa [11]) | Activity (HeLa [12]) | Activity (HeLa [13]) | Activity (HeLa [14]) | Activity (HeLa [15]) | Activity (HeLa [16]) | Activity (HeLa [17]) | Activity (HeLa [18]) | other results
1 | 12 | Active | O=C(/C=C/c1ccc(C(=O)Nc2nnc(-c3ccc(O)c(O)c3)s2)cc1)c1ccccc1 | Active | 9.37 | 8.4 | 42.8 | 36 | Active | Active | inactive | inactive | inactive | Active | Active | Active | inactive | Active | Active | Active | Active | Activity (HeLa [7]): Active; Activity (Calf thymus DNA [20]): 13%; Activity (Calf thymus DNA [21]): inactive; Kb (Calf thymus DNA [22]): 1.09 ×10³ /M; Activity (Calf thymus DNA [23]): 58%; K (Calf thymus DNA [24]): 3.3; Activity (MRC5 [25]): 45%; Activity (MRC5 [26]): Dose-dependent effect; Activity (DNA [27]): inactive; Activity (DNA [28]): Active; Activity (DNA [29]): Active
2 | 11.1 | Active | O=C(Nc1nnc(-c2ccc(O)c(O)c2)s1)c1ccc(/C=C/C(=O)c2cccs2)cc1 | inactive | 12.7 | 15.7 | 47.9 | 68.5 | Active | Active | inactive | inactive | inactive | Active | Active | Active | Active | Active | Active | Active | inactive | Activity (HeLa [7]): Active; inhibition (EA.hy 926): Active; Activity (Calf thymus DNA [30]): Active; Kb (Calf thymus DNA [22]): 1.01 ×10³ /M; Activity (Calf thymus DNA [23]): 51%; K (Calf thymus DNA [24]): 4.66; Activity (MRC5 [25]): 25%; Activity (MRC5 [26]): Dose-dependent effect; Activity (DNA [31]): inactive; Activity (DNA [28]): Active; Activity (DNA [29]): Active
3 | 10.3 | Active | COc1cccc(C(=O)/C=C/c2ccc(C(=O)Nc3nnc(-c4ccc(O)c(O)c4)s3)cc2)c1 | Active | 9.98 | 9.92 | 92.1 | 42.5 | Active | Active | inactive | inactive | inactive | Active | Active | Active | Active | inactive | Active | Active | Active | inhibition (EA.hy 926): Active; Activity (Calf thymus DNA [20]): 2.4%; Kb (Calf thymus DNA [22]): 0.71 ×10³ /M; Activity (Calf thymus DNA [23]): 55%; K (Calf thymus DNA [24]): 3.95; Activity (MRC5 [25]): 20%; Activity (MRC5 [26]): Dose-dependent effect; Activity (DNA [31]): inactive; Activity (DNA [28]): Active; Activity (DNA [29]): Active
